Converted amounts (≈) assume the structure as drawn.
Assays:
Format in all cases: functional
[1] = system: Candida parapsilosis; experiment: Antifungal activity against Candida parapsilosis by micro-broth dilution method; conditions: Lodderomyces parapsilosis
Outline: (§1)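 MIC80 by broth microdilution in 96-well format following NCCLS. Compounds were dissolved in DMSO, serially diluted in growth medium, inoculated and incubated at 35 °C. The endpoint was the first well with about 80% growth reduction versus the drug-free well. Values are means of three replicate tests.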

[2] = system: Candida albicans; experiment: Antifungal activity against Candida albicans SC5314 after 24 hrs by micro-broth dilution method; conditions: SC5314, 24 h
Outline: (§2)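 Broth microdilution per NCCLS on Candida albicans. Compounds were dissolved in DMSO, serially diluted in growth medium, inoculated and incubated at 35 °C. Growth was read at 24 h, and MIC80 was taken as the first well with about 80% growth reduction relative to the drug-free control. Values are the mean of three replicates.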

[3] = system: Candida albicans; experiment: Antifungal activity against Candida albicans Y0109 after 24 hrs by micro-broth dilution method; conditions: Y0109, 24 h; outline: as §2
[4] = system: Candida tropicalis; experiment: Antifungal activity against Candida tropicalis by micro-broth dilution method; outline: as §1
[5] = system: Cryptococcus neoformans; experiment: Antifungal activity against Cryptococcus neoformans after 72 hrs by micro-broth dilution method
Outline: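 Cryptococcus neoformans tested by NCCLS micro-broth dilution. Compounds were dissolved in DMSO, serially diluted in medium, inoculated and incubated at 35 °C. MIC80 was read at 72 h as the first well showing approximately 80% growth reduction compared with the drug-free well. Values are the mean of three replicate tests.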

[6] = system: Kluyveromyces marxianus; experiment: Antifungal activity against Candida kefyr by micro-broth dilution method; outline: as §1
[7] = system: Aspergillus fumigatus; experiment: Antifungal activity against Aspergillus fumigatus by micro-broth dilution method; outline: as §1
[8] = system: Trichophyton rubrum; experiment: Antifungal activity against Trichophyton rubrum by micro-broth dilution method; outline: as §1

SMILES | MIC [1] | MIC [2] | MIC [3] | MIC [4] | MIC [5] | MIC [6] | MIC [7] | MIC [8]
CCCCCCCCCCCCCCCCn1cc(CN(CC(O)(Cn2cncn2)c2ccc(F)cc2F)C(C)C)nn1 (stereo not drawn) | 0.5 mg/L (≈ 0.831 µM) | < 0.125 mg/L | 0.0625 mg/L (≈ 0.104 µM) | < 0.125 mg/L | 2 mg/L (≈ 3.32 µM) | 0.25 mg/L (≈ 0.415 µM) | > 64 mg/L | 0.25 mg/L (≈ 0.415 µM)
CC(C)N(Cc1cn(Cc2ccccc2[N+](=O)[O-])nn1)CC(O)(Cn1cncn1)c1ccc(F)cc1F (stereo not drawn) | 8 mg/L (≈ 15.6 µM) | < 0.125 mg/L | 0.0625 mg/L (≈ 0.122 µM) | 2 mg/L (≈ 3.9 µM) | 32 mg/L (≈ 62.4 µM) | 0.0625 mg/L (≈ 0.122 µM) | > 64 mg/L | 1 mg/L (≈ 1.95 µM)
CC(C)N(Cc1cn(Cc2ccccc2C#N)nn1)CC(O)(Cn1cncn1)c1ccc(F)cc1F (stereo not drawn) | 8 mg/L (≈ 16.2 µM) | 0.25 mg/L (≈ 0.508 µM) | 0.0156 mg/L (≈ 0.0317 µM) | 1 mg/L (≈ 2.03 µM) | 64 mg/L (≈ 130 µM) | 1 mg/L (≈ 2.03 µM) | > 64 mg/L | 2 mg/L (≈ 4.06 µM)
CC(C)N(Cc1cn(Cc2ccc(C#N)cc2)nn1)CC(O)(Cn1cncn1)c1ccc(F)cc1F (stereo not drawn) | 0.5 mg/L (≈ 1.02 µM) | 1 mg/L (≈ 2.03 µM) | 0.0156 mg/L (≈ 0.0317 µM) | < 0.125 mg/L | 16 mg/L (≈ 32.5 µM) | 0.25 mg/L (≈ 0.508 µM) | > 64 mg/L | < 0.125 mg/L
OC(CN(Cc1cn(Cc2cccc(F)c2)nn1)C1CC1)(Cn1cncn1)c1ccc(F)cc1F (stereo not drawn) | < 0.125 mg/L | < 0.125 mg/L | 0.0625 mg/L (≈ 0.129 µM) | < 0.125 mg/L | > 64 mg/L | 0.0156 mg/L (≈ 0.0323 µM) | 64 mg/L (≈ 132 µM) | < 0.125 mg/L
CC(C)N(Cc1cn(Cc2ccccc2F)nn1)CC(O)(Cn1cncn1)c1ccc(F)cc1F (stereo not drawn) | 0.25 mg/L (≈ 0.515 µM) | < 0.125 mg/L | 0.0156 mg/L (≈ 0.0321 µM) | < 0.125 mg/L | 2 mg/L (≈ 4.12 µM) | 0.0625 mg/L (≈ 0.129 µM) | > 64 mg/L | < 0.125 mg/L
CC(C)N(Cc1cn(Cc2cccc(F)c2)nn1)CC(O)(Cn1cncn1)c1ccc(F)cc1F (stereo not drawn) | 0.25 mg/L (≈ 0.515 µM) | < 0.125 mg/L | 0.0156 mg/L (≈ 0.0321 µM) | < 0.125 mg/L | 4 mg/L (≈ 8.24 µM) | 0.0625 mg/L (≈ 0.129 µM) | > 64 mg/L | < 0.125 mg/L
CC(C)N(Cc1cn(Cc2ccccc2Cl)nn1)CC(O)(Cn1cncn1)c1ccc(F)cc1F (stereo not drawn) | 2 mg/L (≈ 3.98 µM) | < 0.125 mg/L | 0.0039 mg/L (≈ 0.00777 µM) | 1 mg/L (≈ 1.99 µM) | 16 mg/L (≈ 31.9 µM) | 0.25 mg/L (≈ 0.498 µM) | > 64 mg/L | < 0.125 mg/L
CC(C)N(Cc1cn(Cc2ccccc2Br)nn1)CC(O)(Cn1cncn1)c1ccc(F)cc1F (stereo not drawn) | < 0.125 mg/L | < 0.125 mg/L | 0.0156 mg/L (≈ 0.0285 µM) | < 0.125 mg/L | 1 mg/L (≈ 1.83 µM) | 0.0156 mg/L (≈ 0.0285 µM) | 16 mg/L (≈ 29.3 µM) | < 0.125 mg/L
CC(C)N(Cc1cn(Cc2ccc(Br)cc2)nn1)CC(O)(Cn1cncn1)c1ccc(F)cc1F (stereo not drawn) | 4 mg/L (≈ 7.32 µM) | < 0.125 mg/L | 0.0625 mg/L (≈ 0.114 µM) | 1 mg/L (≈ 1.83 µM) | 8 mg/L (≈ 14.6 µM) | 0.25 mg/L (≈ 0.458 µM) | > 64 mg/L | 1 mg/L (≈ 1.83 µM)
Cc1ccc(Cn2cc(CN(CC(O)(Cn3cncn3)c3ccc(F)cc3F)C(C)C)nn2)cc1 (stereo not drawn) | 2 mg/L (≈ 4.15 µM) | 1 mg/L (≈ 2.08 µM) | 0.0625 mg/L (≈ 0.13 µM) | 0.25 mg/L (≈ 0.519 µM) | 8 mg/L (≈ 16.6 µM) | 1 mg/L (≈ 2.08 µM) | > 64 mg/L | 0.25 mg/L (≈ 0.519 µM)

More lines, in order of falling MIC [1], values ahead:

MIC [1] | MIC [2] | MIC [3] | MIC [4] | MIC [5] | MIC [6] | MIC [7] | MIC [8] | SMILES
16 mg/L (≈ 32.5 µM) | < 0.125 mg/L | 0.0625 mg/L (≈ 0.127 µM) | 16 mg/L (≈ 32.5 µM) | 64 mg/L (≈ 130 µM) | 0.25 mg/L (≈ 0.508 µM) | > 64 mg/L | 16 mg/L (≈ 32.5 µM) | CC(C)N(Cc1cn(Cc2cccc(C#N)c2)nn1)CC(O)(Cn1cncn1)c1ccc(F)cc1F (stereo not drawn)
4 mg/L (≈ 7.8 µM) | < 0.125 mg/L | 0.0039 mg/L (≈ 0.00761 µM) | 1 mg/L (≈ 1.95 µM) | 16 mg/L (≈ 31.2 µM) | 0.25 mg/L (≈ 0.488 µM) | > 64 mg/L | 2 mg/L (≈ 3.9 µM) | CC(C)N(Cc1cn(Cc2ccc([N+](=O)[O-])cc2)nn1)CC(O)(Cn1cncn1)c1ccc(F)cc1F (stereo not drawn)
4 mg/L (≈ 8.27 µM) | 1 mg/L (≈ 2.07 µM) | 0.25 mg/L (≈ 0.517 µM) | 1 mg/L (≈ 2.07 µM) | 16 mg/L (≈ 33.1 µM) | 0.0625 mg/L (≈ 0.129 µM) | > 64 mg/L | 2 mg/L (≈ 4.14 µM) | OC(CN(Cc1cn(Cc2ccc(F)cc2)nn1)C1CC1)(Cn1cncn1)c1ccc(F)cc1F (stereo not drawn)
4 mg/L (≈ 8.24 µM) | 0.25 mg/L (≈ 0.515 µM) | 0.25 mg/L (≈ 0.515 µM) | 1 mg/L (≈ 2.06 µM) | 8 mg/L (≈ 16.5 µM) | 0.25 mg/L (≈ 0.515 µM) | > 64 mg/L | 2 mg/L (≈ 4.12 µM) | CC(C)N(Cc1cn(Cc2ccc(F)cc2)nn1)CC(O)(Cn1cncn1)c1ccc(F)cc1F (stereo not drawn)
4 mg/L (≈ 7.97 µM) | < 0.125 mg/L | 0.0156 mg/L (≈ 0.0311 µM) | 2 mg/L (≈ 3.98 µM) | 32 mg/L (≈ 63.7 µM) | 0.25 mg/L (≈ 0.498 µM) | > 64 mg/L | 2 mg/L (≈ 3.98 µM) | CC(C)N(Cc1cn(Cc2cccc(Cl)c2)nn1)CC(O)(Cn1cncn1)c1ccc(F)cc1F (stereo not drawn)
2 mg/L (≈ 3.9 µM) | < 0.125 mg/L | 0.0625 mg/L (≈ 0.122 µM) | 4 mg/L (≈ 7.8 µM) | 32 mg/L (≈ 62.4 µM) | 0.25 mg/L (≈ 0.488 µM) | > 64 mg/L | 1 mg/L (≈ 1.95 µM) | CC(C)N(Cc1cn(Cc2cccc([N+](=O)[O-])c2)nn1)CC(O)(Cn1cncn1)c1ccc(F)cc1F (stereo not drawn)
2 mg/L (≈ 4.35 µM) | < 0.125 mg/L | 0.0625 mg/L (≈ 0.136 µM) | 0.5 mg/L (≈ 1.09 µM) | 16 mg/L (≈ 34.8 µM) | 0.25 mg/L (≈ 0.544 µM) | > 64 mg/L | 1 mg/L (≈ 2.18 µM) | CC(C)N(Cc1cn(C2CCCCC2)nn1)CC(O)(Cn1cncn1)c1ccc(F)cc1F (stereo not drawn)
2 mg/L (≈ 3.98 µM) | < 0.125 mg/L | 0.0625 mg/L (≈ 0.125 µM) | 0.5 mg/L (≈ 0.996 µM) | 4 mg/L (≈ 7.97 µM) | 0.25 mg/L (≈ 0.498 µM) | > 64 mg/L | 0.5 mg/L (≈ 0.996 µM) | CC(C)N(Cc1cn(Cc2ccc(Cl)cc2)nn1)CC(O)(Cn1cncn1)c1ccc(F)cc1F (stereo not drawn)
1 mg/L (≈ 1.91 µM) | < 0.125 mg/L | 0.25 mg/L (≈ 0.477 µM) | 2 mg/L (≈ 3.82 µM) | 32 mg/L (≈ 61.1 µM) | 0.25 mg/L (≈ 0.477 µM) | > 64 mg/L | 1 mg/L (≈ 1.91 µM) | CC(C)N(Cc1cn(Cc2ccc(C(C)(C)C)cc2)nn1)CC(O)(Cn1cncn1)c1ccc(F)cc1F (stereo not drawn)
1 mg/L (≈ 2.07 µM) | 0.5 mg/L (≈ 1.03 µM) | 0.0625 mg/L (≈ 0.129 µM) | 0.5 mg/L (≈ 1.03 µM) | 8 mg/L (≈ 16.5 µM) | 0.0156 mg/L (≈ 0.0323 µM) | > 64 mg/L | 0.25 mg/L (≈ 0.517 µM) | OC(CN(Cc1cn(Cc2ccccc2F)nn1)C1CC1)(Cn1cncn1)c1ccc(F)cc1F (stereo not drawn)
0.5 mg/L (≈ 0.932 µM) | 4 mg/L (≈ 7.46 µM) | 0.0156 mg/L (≈ 0.0291 µM) | 0.25 mg/L (≈ 0.466 µM) | 8 mg/L (≈ 14.9 µM) | 0.25 mg/L (≈ 0.466 µM) | > 64 mg/L | 0.25 mg/L (≈ 0.466 µM) | CC(C)N(Cc1cn(Cc2ccc(Cl)cc2Cl)nn1)CC(O)(Cn1cncn1)c1ccc(F)cc1F (stereo not drawn)
0.25 mg/L (≈ 0.535 µM) | < 0.125 mg/L | 0.0039 mg/L (≈ 0.00834 µM) | < 0.125 mg/L | 8 mg/L (≈ 17.1 µM) | 0.0625 mg/L (≈ 0.134 µM) | 64 mg/L (≈ 137 µM) | < 0.125 mg/L | CC(C)N(Cc1cn(Cc2ccccc2)nn1)CC(O)(Cn1cncn1)c1ccc(F)cc1F (stereo not drawn)
0.25 mg/L (≈ 0.5 µM) | < 0.125 mg/L | 0.0625 mg/L (≈ 0.125 µM) | < 0.125 mg/L | 4 mg/L (≈ 8 µM) | 0.0156 mg/L (≈ 0.0312 µM) | > 64 mg/L | < 0.125 mg/L | OC(CN(Cc1cn(Cc2ccccc2Cl)nn1)C1CC1)(Cn1cncn1)c1ccc(F)cc1F (stereo not drawn)
0.0625 mg/L (≈ 0.117 µM) | 0.0039 mg/L (≈ 0.00727 µM) | < 0.125 mg/L | 0.0156 mg/L (≈ 0.0291 µM) | 0.0625 mg/L (≈ 0.117 µM) | 0.0156 mg/L (≈ 0.0291 µM) | > 64 mg/L | 0.0156 mg/L (≈ 0.0291 µM) | CC(C)N(Cc1cn(Cc2c(Cl)cccc2Cl)nn1)CC(O)(Cn1cncn1)c1ccc(F)cc1F (stereo not drawn)
0.0156 mg/L (≈ 0.0285 µM) | 0.25 mg/L (≈ 0.458 µM) | 1 mg/L (≈ 1.83 µM) | 0.25 mg/L (≈ 0.458 µM) | 1 mg/L (≈ 1.83 µM) | 0.0039 mg/L (≈ 0.00714 µM) | > 64 mg/L | 0.0625 mg/L (≈ 0.114 µM) | CC(C)N(Cc1cn(Cc2cccc(Br)c2)nn1)CC(O)(Cn1cncn1)c1ccc(F)cc1F (stereo not drawn)
